# PubChem BioAssay
# Some of the results follow. Calls of active or inactive are those of the source.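 How the source made its calls: active means substances whose mean melting-temperature shift, as a percentage of the reference inhibitor's shift, reaches about 5.3% (limit read from the data); inactive means the rest.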
# Biological target: Carboxy-terminal domain RNA polymerase II polypeptide A small phosphatase 1 (Homo sapiens) (UniProt Q9GZU7)
# Assay: Scp-1 binding by thermal shift, confirmation, orthogonal assay for Scp-1 inhibitor project, biophysical, differential scanning fluorimetry (AID 540329);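 further: 0% = Tm of DMSO wells and 100% = Tm with sodium orthovanadate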
# Settings: Recombinant SCP1, Sypro Orange thermal shift Tm; at 40 µM; active compounds read high
# How it was run: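 material = Scp-1 phosphatase domain | quantity = Scp-1 protein added from a 10 µM stock solution | timing = 20-95 °C thermal ramp | detection = differential scanning fluorimetry | measure = compound-induced change in Scp-1 melting temperature, scaled to vanadate | controls = vanadate reference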
# Carboxy-terminal domain RNA polymerase II polypeptide A small phosphatase 1 (Homo sapiens), sequence (Q9GZU7 76-261 limits assumed): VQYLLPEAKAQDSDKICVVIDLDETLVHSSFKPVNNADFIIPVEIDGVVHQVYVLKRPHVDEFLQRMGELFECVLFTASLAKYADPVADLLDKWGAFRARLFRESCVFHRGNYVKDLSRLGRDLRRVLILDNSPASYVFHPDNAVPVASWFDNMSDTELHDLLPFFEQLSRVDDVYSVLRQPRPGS
row,SMILES,thermal shift relative to vanadate control
1,Cc1oc2c(C)c3oc(=O)c(CC(=O)N[C@@H](CC(C)C)C(=O)N[C@@H](Cc4ccccc4)C(=O)O)c(C)c3cc2c1C,-12.3% (inactive)
2,Cc1c(CCC(=O)O)c(=O)oc2c(C)c(OCc3ccccc3Cl)ccc12,-3.47% (inactive)
3,O=c1[nH]n(-c2ccc([N+](=O)[O-])cc2)c(=O)c2ccccc12,2.78% (inactive)
4,O=C(CCS(=O)(=O)c1ccc(Br)cc1)NCCc1ccc(Cl)cc1,1.56% (inactive)
5,O=C(O)c1ccc(N/N=C/c2ccc3ncccc3c2)cc1,4.85% (inactive)
6,Cc1ccc(CCCOC(=O)C[N+]2(C)CCCC2)cc1,-9.83% (inactive)
7,O=C1NN(c2ccccc2)C(=O)/C1=C/c1ccc(-c2cccc(C(=O)O)c2)o1,14.3% (active)
8,COc1ccc(/C=C/C(=O)OCC(=O)NC2CCCCCC2)cc1OC,-3.16% (inactive)
9,Cc1ccc(C(=O)NNC(=O)c2cc3cc4ccccc4nc3s2)cc1,-10.9% (inactive)
10,Cc1ccccc1NC(=O)CN1C(=O)N/C(=C\c2cccn2-c2cccc(C(=O)O)c2)C1=O,7.04% (active)
11,CCCc1nc(-c2cc3cc(C)ccc3[nH]c2=O)no1,-30.4% (inactive)
12,O=C(NNC(=O)c1ccc2ccccc2c1)c1ccc(Cl)cc1,-19.4% (inactive)
13,O=S(=O)(Nc1ccccc1Cl)c1cccc2nsnc12,-16.9% (inactive)
14,O=C(c1ccc(CS(=O)(=O)c2ccccc2)o1)N1CCN(c2ccccc2)CC1,-3.55% (inactive)
15,C=Cc1ccc(C(=O)N2CCCC(CCC(=O)N3CCN(c4ccccn4)CC3)C2)cc1 (stereo not drawn),-35.8% (inactive)
16,O=C(Nc1cc(S(=O)(=O)N2CCCCC2)ccc1Cl)C1COc2ccccc2O1 (stereo not drawn),-12% (inactive)
17,C[N+](C)(C)CCNC(=O)c1cc[n+](Cc2ccccc2)c(/C=N/O)c1,-22.6% (inactive)
18,CCOC(=O)C1=C(C)c2ccccc2OC1(C)C(=O)OCC (stereo not drawn),-2.89% (inactive)
19,COc1ccc(Cl)cc1C=CC=NNC(=O)c1ccncc1,-17.4% (inactive)

row,SMILES,thermal shift relative to vanadate control
1,Cc1ccc(CCNC(=O)c2ccc3nc4ccccc4c(=O)n3c2)cc1,-6.77% (inactive)
2,Cc1ccc(NC(=O)c2cc(-c3ccc(C)o3)nc3ccccc23)nc1,5.81% (active)
3,CCOc1ccccc1/C=c1\sc2nc(-c3ccco3)nn2c1=O,4.79% (inactive)
4,O=C(c1cc2c(s1)CCC2)N1CCN(c2ccccc2)CC1,-14.1% (inactive)
5,CC[n+]1c(C)n(-c2ccccc2)c2ccc(NC(C)=O)cc21,-13.8% (inactive)
6,COc1cccc(NC(C)=[N+](C)CCNS(=O)(=O)c2ccc(Cl)cc2)c1,-9.24% (inactive)
7,O=C(Nc1cccnc1)c1cc2cc(Br)ccc2oc1=O,0.88% (inactive)
8,CC(C)CCOc1ccc(C(=O)C[N+]2(C)CCOCC2)cc1,-16.6% (inactive)
9,COc1ccc(S(=O)(=O)c2c[nH]c(=S)[nH]c2=O)cc1Cl,13.1% (active)
10,Cc1c(CCC(=O)O)c(=O)oc2cc(OCc3ccc(Br)cc3)ccc12,-18.2% (inactive)
11,CCc1ccc(NC(=O)CS(=O)CC(=O)NCCCc2ccccc2)cc1 (stereo not drawn),-12.5% (inactive)
12,Nn1cnnc1N/N=C/c1cc([N+](=O)[O-])c(Cl)cc1Cl,-3.64% (inactive)
13,Cc1nnc(SCC(=O)Nc2ccc(S(=O)(=O)Nc3ccc(Cl)nn3)cc2)s1,3.43% (inactive)
14,O=C(N/N=C/c1ccco1)c1ccc(C(=O)N/N=C/c2ccco2)o1,-14.3% (inactive)
15,CO/N=C(\C(=O)N[C@@H]1C(=O)N2C(C(=O)O)=C(COC(C)=O)CS[C@H]12)c1csc(N)n1 (stereo in doubt),-5.16% (inactive)
16,Cc1ccc(/C=C/C(=O)Nc2ccc([N+](=O)[O-])c(NC(=O)/C=C/c3ccc(C)o3)c2)o1,11% (active)
17,N#Cc1c(-c2cccs2)nc(SCC(=O)c2ccc(Br)cc2)[nH]c1=O,-2.02% (inactive)
18,O=C(Cn1cc(/C=N/NC(=O)c2cccc(C(F)(F)F)c2)c2ccccc21)Nc1ccc(F)cc1,10.6% (active)
19,Cc1ccc(Cc2nnc(SCC(=O)Nc3ccc(C)cc3C)[nH]c2=O)cc1,4.55% (inactive)
